# Calls of active or inactive are those of the source. The calls are words filed in the database; no cut-off is given here.
# Tests used:
# [1] = Cytotoxicity against human MRC5 cells after 72 hrs by resazurin assay; assay type: cell-based
# [2] = target: T1, Class 1 phosphodiesterase PDEB1 (Trypanosoma brucei, UniProt Q8WQX9); experiment: Inhibition of Trypanosoma brucei recombinant TbrPDEB1 expressed in Sf21 insect cells assessed as reduction of [3H]-cAMP hydrolysis by scintillation proximity assay
# T1 sequence (Q8WQX9 whole entry): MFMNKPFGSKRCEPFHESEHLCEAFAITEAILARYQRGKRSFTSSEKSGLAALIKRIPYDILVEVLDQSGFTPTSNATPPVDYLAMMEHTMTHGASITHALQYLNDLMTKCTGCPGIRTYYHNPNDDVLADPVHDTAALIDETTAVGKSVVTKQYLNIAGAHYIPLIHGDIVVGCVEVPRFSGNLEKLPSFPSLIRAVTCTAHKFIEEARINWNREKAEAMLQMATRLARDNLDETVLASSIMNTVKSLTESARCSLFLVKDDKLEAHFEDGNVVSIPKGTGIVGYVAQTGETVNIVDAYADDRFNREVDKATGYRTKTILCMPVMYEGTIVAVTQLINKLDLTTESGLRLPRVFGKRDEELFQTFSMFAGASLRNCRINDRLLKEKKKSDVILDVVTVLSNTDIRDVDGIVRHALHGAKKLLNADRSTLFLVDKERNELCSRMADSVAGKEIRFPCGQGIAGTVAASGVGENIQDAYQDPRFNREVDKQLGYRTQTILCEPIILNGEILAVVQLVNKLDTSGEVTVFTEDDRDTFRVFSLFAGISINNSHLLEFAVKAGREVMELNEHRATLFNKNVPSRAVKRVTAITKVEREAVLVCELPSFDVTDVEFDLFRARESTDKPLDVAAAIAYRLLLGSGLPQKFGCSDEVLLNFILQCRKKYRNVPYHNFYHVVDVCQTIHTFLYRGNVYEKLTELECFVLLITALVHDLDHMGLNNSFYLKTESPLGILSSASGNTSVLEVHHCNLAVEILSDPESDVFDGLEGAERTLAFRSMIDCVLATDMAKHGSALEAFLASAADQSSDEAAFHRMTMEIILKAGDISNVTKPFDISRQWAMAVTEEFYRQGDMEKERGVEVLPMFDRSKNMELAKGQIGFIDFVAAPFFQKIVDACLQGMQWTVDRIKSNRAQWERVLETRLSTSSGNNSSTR
# Method in brief: (§1)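 Full-length PDEs used as supernatants of sonicated overexpressing cells: Sf21 for TbrPDEB1 and hPDE4A1/4B1/4C1/4D3, yeast for TbrPDEB2. Inhibition of ³H-cAMP hydrolysis measured by scintillation proximity assay with 0.5 μM cAMP substrate, in at least duplicates. Enzyme adjusted for <20% substrate consumption; blanks used denatured protein. IC50 obtained by nonlinear regression of dose-response curves.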
# [3] = system: Trypanosoma brucei brucei; experiment: microbe, parasite or virus in culture; conditions: Squib-427, 72 h
# [4] = system: Trypanosoma brucei brucei; experiment: Induction of morphological changes in wild type blood form of Trypanosoma brucei brucei assessed as multiple nuclei and kinetoplasts formation after 12 hrs by microscopic analysis; assay type: functional, organism-based
# Method in brief: (§2)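 Bloodstream T. b. brucei trypomastigotes at 1x10^6/mL incubated 12 h with 1, 5 or 10 μM compound or vehicle. Cells washed in saline, spread on slides, fixed 15 min in 2% formaldehyde, stained 30 min with Syto-9 (250 nM) and Nile Red. More than 300 cells per sample scored manually by microscopy as 1N1K, 1N2K, 2N1K or >2N2K.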
# [5] = Inhibition of Trypanosoma brucei recombinant TbrPDEB2 expressed in yeast assessed as reduction of [3H]-cAMP hydrolysis by scintillation proximity assay; method in brief: as §1
# [6] = system: Trypanosoma brucei brucei; experiment: Antitrypanosomal activity against wild type blood form of Trypanosoma brucei brucei assessed as parasite lysis at 10 uM after 48 hrs; assay type: functional, organism-based
# Trypanosoma cruzi = experiment: Antitrypanosomal activity against trypomastigotes of Trypanosoma cruzi after 72 hrs by fluorescence assay
# [7] = system: Trypanosoma brucei rhodesiense; experiment: Antitrypanosomal activity against trypomastigotes of Trypanosoma brucei rhodesiense STIB-900 after 72 hrs by fluorescence assay; conditions: STIB-900, 72 h
# [8] = system: Trypanosoma brucei brucei; experiment: Induction of morphological changes in wild type blood form of Trypanosoma brucei brucei assessed as multiple nuclei and kinetoplasts formation at 10 uM after 12 hrs by microscopic analysis; assay type: functional, organism-based; method in brief: as §2
# Trypanosoma brucei = experiment: Increase in intracellular cAMP level in Trypanosoma brucei 427 expressing cAMP-FRET sensor by FRET assay; assay type: functional, organism-based
# Method in brief: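 Procyclic T. brucei 427 stably expressing an EPAC1-based cAMP FRET sensor (EP procyclin locus, neomycin selection), grown in SDM79 with 5% FCS. Log-phase cells washed in HBSS and used at 5-6 x 10^7/mL. Drug dilutions in DMSO (1 µL/well) mixed with HBSS, then cell suspension added at 27 °C.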
Compound,IC50 [2] [nM],further results
COc1ccc(C2=NNC(=O)C2(C)C)cc1Br,> 10000,CC50 at 72 h [1]: > 64000 nM; IC50 [3]: > 64000 nM
COc1ccc(C2=NN(C3CCCCCC3)C(=O)C2(C)C)cc1Br,2500,–
COc1ccc(C2=NN(C(C)C)C(=O)C2(C)C)cc1OCc1cccc2ccccc12,790,–
COc1ccc(C2=NNC(=O)C2(C)C)cc1OCc1ccccc1,6300,–
COc1ccc(C2=NN(C(C)C)C(=O)C2(C)C)cc1OCc1ccc(C#N)cc1,2000,–
COc1ccc(C2=NN(C(C)C)C(=O)C2(C)C)cc1OCc1ccccn1,2500,–
COc1ccc(C2=NN(C(C)C)C(=O)C2(C)C)cc1Cl,> 10000,–
COc1ccc(C2=NN(C3CCCCCC3)C(=O)C2(C)C)cc1OCCCCOc1ccc(-c2nn[nH]n2)cc1,–,Activity [4]: Dose-dependent effect; IC50 [3]: 520 nM; IC50 [5]: 72 nM; inhibition [6]: Active; IC50 (Trypanosoma cruzi): 7600 nM; IC50 [7]: 60 nM; Activity [8]: Active; Activity (Trypanosoma brucei): Dose-dependent effect
COc1ccc(C2=NNC(=O)C2(C)C)cc1Cl,> 10000,–
COc1ccc(C2=NNC(=O)C2(C)C)cc1OC1CCCC1,12000,–

# Continued, in another order:
IC50 [2] [nM],Compound,further results
160,COc1ccc(C2=NN(C3CCCCCC3)C(=O)C2(C)C)cc1OCCCCOc1ccc(C#N)cc1,–
500,COc1ccc(C2=NN(C3CCCCCC3)C(=O)C2(C)C)cc1OCc1ccccc1,CC50 at 72 h [1]: > 64000 nM; IC50 [3]: 6300 nM
630,COc1ccc(CCOc2cc(C3=NN(C4CCCCCC4)C(=O)C3(C)C)ccc2OC)cc1,–
630,COc1ccc(C2=NN(C3CCCCCC3)C(=O)C2(C)C)cc1OCc1cc(C)on1,–
250,COc1ccc(C2=NN(C3CCCCCC3)C(=O)C2(C)C)cc1OCc1cccc2ccccc12,–
410,COc1ccc(C2=NN(C3CCCCCC3)C(=O)C2(C)C)cc1OC1CCCC1,–

# Source: ChEMBL document CHEMBL2169737, “Catechol pyrazolinones as trypanocidals: fragment-based design, synthesis, and pharmacological evaluation of nanomolar inhibitors of trypanosomal phosphodiesterase B1” (J Med Chem, 2012)
